Hep lipid drop: hepatic lipid droplet formation modulation | AML12 mouse hepatocytes, oleate lipid droplets, BODIPY imaging | AID 1656 | 0.4% of 240,000 active | inhibition, % at 6.5 µM;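 active means lipid droplet intensity inhibited by at least 50%, with more than 500 cells counted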
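Assay system: AML12 mouse liver cells | Compound: 6.5 µM single-point dosing | Schedule: Overnight exposure | Technique: Fluorescence imaging, 20x objective, two fields per well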
Rce1 inh: yeast Ras-converting enzyme inhibition; Q03530; yeast membranes, quenched prenylated peptide cleavage fluorescence; calls only; 0.27% of 290,000 active;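 active means fall in fluorescence gain of 50% or more versus controls, with final raw signal at or below 3038400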;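 further: plate controls were neutral control wells for no effect and wells lacking membranes for full effect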
FXN GAA850 act: frataxin GAA850 promoter activation | HEK293 lucGAA850 FXN promoter luciferase reporter, 24 h; percent of 10 µM SAHA response | activation, % at 6 µM | 0.56% of 360,000 active | AID 540364;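 active means activation above the average of all compounds screened plus 3 SD, cutoff fixed separately per campaign, cut at about 7.5% in these data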;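 further: 0% = DMSO wells and 100% = 10 µM SAHA wells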
proCasp7 act: activates human procaspase-7, counter-screen for procaspase-3 activators | P55210 | recombinant procaspase-7, Ac-DEVD-pNA absorbance 405 nm; D23A/D198A/D206A triple mutant, cannot self-cleave; scale: DMSO 0, 5 µM enzyme 100 | activation, % at 8.5 µM | 0.093% of 330,000 active | AID 463210;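 active means percent activation above the screen-wide mean plus 3 SD, cut at about 25% in these data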
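Assay system: Uncleavable procaspase-7 mutant enzyme | Input: 2 µM procaspase-7 mutant as dispensed | Timing: 1 h compound preincubation, 2 h substrate cleavage, 25 °C | Repeats: One well per compound | Control set: DMSO wells as 0%, DMSO with 5 µM added PC-7 as 100% | Technique: Epi-absorbance of released pNA at 405 nm, two timepoints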
p-CIP stab down: lowers stability of the mouse p/CIP coactivator protein | Q05BA5 | F442A p/CIP-EGFP cells, EGFP fluorescence, 16 h | decrease of EGFP signal, % at 10 µM | 0.01% of 290,000 active;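 active means EGFP signal decrease of at least 30% at 10 µM or well 3 SD below plate mean, unless failing retest; inactive means the rest, including hits failing retest or dose response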
Target sequence (Q05BA5 1-1403): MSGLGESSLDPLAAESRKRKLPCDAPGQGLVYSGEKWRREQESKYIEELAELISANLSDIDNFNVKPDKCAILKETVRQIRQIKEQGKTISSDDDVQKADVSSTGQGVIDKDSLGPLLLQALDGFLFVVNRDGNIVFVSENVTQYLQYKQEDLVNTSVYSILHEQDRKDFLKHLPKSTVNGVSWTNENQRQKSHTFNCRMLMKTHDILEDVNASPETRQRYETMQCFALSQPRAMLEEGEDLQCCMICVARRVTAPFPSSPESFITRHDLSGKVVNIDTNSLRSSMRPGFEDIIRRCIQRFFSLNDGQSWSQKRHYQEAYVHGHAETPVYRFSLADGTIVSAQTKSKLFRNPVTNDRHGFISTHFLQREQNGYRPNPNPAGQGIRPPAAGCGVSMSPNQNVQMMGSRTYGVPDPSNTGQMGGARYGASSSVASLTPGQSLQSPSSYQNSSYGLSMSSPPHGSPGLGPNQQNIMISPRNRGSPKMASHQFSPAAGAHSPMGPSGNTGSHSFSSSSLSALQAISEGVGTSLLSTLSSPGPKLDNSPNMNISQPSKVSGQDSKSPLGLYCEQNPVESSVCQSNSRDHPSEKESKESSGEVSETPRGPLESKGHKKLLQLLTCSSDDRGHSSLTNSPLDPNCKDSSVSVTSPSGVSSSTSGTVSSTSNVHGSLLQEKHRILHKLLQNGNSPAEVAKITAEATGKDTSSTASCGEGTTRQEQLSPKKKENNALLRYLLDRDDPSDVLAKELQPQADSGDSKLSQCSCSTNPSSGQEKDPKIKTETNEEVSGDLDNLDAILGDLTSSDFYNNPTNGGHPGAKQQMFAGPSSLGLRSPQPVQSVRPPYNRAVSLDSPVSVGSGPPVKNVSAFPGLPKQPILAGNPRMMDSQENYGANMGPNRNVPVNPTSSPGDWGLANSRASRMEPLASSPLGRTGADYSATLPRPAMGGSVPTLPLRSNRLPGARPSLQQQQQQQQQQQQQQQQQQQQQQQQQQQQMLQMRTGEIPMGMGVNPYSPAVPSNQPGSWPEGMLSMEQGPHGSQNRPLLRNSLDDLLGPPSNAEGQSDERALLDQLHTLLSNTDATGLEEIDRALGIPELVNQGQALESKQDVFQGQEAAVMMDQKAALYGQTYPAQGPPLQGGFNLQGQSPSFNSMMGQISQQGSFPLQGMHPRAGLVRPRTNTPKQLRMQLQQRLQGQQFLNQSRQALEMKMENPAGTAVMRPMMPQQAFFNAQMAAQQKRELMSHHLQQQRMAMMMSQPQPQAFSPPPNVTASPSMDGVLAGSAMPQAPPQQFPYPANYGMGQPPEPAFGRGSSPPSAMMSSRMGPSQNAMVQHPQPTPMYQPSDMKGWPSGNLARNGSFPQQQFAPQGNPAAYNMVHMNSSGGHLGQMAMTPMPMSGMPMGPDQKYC
procasp3 activ: procaspase-3 (human) activation; P42574; recombinant procaspase-3 D3A, Ac-DEVD-pNA absorbance 405 nm; activation, % at 8.5 µM; 0.11% of 330,000 active; AID 463141;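 active means activation above the mean of all tested compounds plus 3 SD, cut at about 21% in these data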;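 further: 0% = DMSO alone and 100% = DMSO wells spiked with extra 5 µM PC-3 D3A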
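Assay system – Procaspase-3 D3A mutant, all three cleavage aspartates alanine · Controls – DMSO-only low control, 5 µM PC-3 D3A high control · Schedule – 1 h compound preincubation, 2 h substrate hydrolysis at 25 °C · Signal – 405 nm absorbance of p-nitroaniline, reads at 0 and 120 min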
GAA30 counter: activates GAA30 frataxin promoter, counter-screen for GAA850 activators; shares compounds with FXN GAA850 act; HEK293 lucGAA30 FXN promoter luciferase, 24 h; DMSO = 0%, 5 µM ipriflavone = 100%; activation, % at 6 µM; 66% of 1,900 active; AID 588350;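 active means mean activation above the mean of solvent-only control wells plus 3 SD, cut at about 22% in these data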;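 further: counterscreen of GAA850 promoter hits where activity marks nonselective or luminescence artifacts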
GAA850 confirm: GAA850 FXN promoter activation confirmation | shares compounds with FXN GAA850 act | HEK293 lucGAA850 FXN promoter luciferase reporter, 24 h; 100% = activation by SAHA | activation, % at 6 µM | 86% of 1,900 active;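 active means mean activation above a set limit taken from the primary screen, cut at about 8% in these data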;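 further: 0% = DMSO wells and 100% = 10 µM SAHA wells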
The depositor's hits bear a star; i = inactive; nt = no result given. The list is not random: actives were taken first. Their share in the collection is about 1.2%.

SMILES	Hep lipid drop	Rce1 inh	FXN GAA850 act	proCasp7 act	p-CIP stab down	procasp3 activ	GAA30 counter	GAA850 confirm
COC(=O)[C@]1(C)N[C@H](CN(C)C(=O)Nc2ccc(OC)cc2)[C@@H]2C(=O)N(Cc3ccccc3)C(=O)[C@@H]21	nt	nt	8.3*	-4	nt	4	19	17*
O=C(N/N=C/c1ccccc1)c1ccc(CN2C(=O)c3cccc4cccc2c34)cc1	-1	i	2	-4	-16	-5	nt	nt
CCOC(=O)CSc1nc2ccccc2c(=O)n1Cc1ccco1	nt	i	5	1	-7	5	nt	nt
CC(C)N1CC2(CC(c3ccccc3C(F)(F)F)=NO2)CN1C(=O)c1ccco1 (centres undefined)	nt	nt	0	nt	nt	nt	nt	nt
CC1CCC(C(O)(C(=O)c2ccccc2)c2ccccc2)C(=O)C1 (centres undefined)	nt	nt	0	nt	nt	nt	nt	nt
O=C(N/N=C/c1ccccn1)c1cccc([N+](=O)[O-])c1	10	i	9.2*	-4	11	1	-38	7
CCc1ccc(C(=O)NCC2(c3ccccc3)CCOCC2)o1	nt	nt	7.8*	nt	nt	nt	95*	25*
COc1ccc(C2CC(c3ccc(OC)c(OC)c3)=NN2S(C)(=O)=O)cc1 (centres undefined)	18	i	8.2*	3	4	1	105*	40*
CCOC(=O)C1=C(CSc2nc(-c3ccccc3)ccc2C#N)OC(N)=C(C#N)C1c1ccc(OC)cc1 (centres undefined)	nt	i	8.9*	-17	-57	-18	66*	25*
O=C(C1CCN(CCc2ccccc2)CC1)N1CCOCC1	nt	nt	-1	nt	nt	nt	nt	nt
CN(C)c1ccc(CC(=O)N2CCCC(c3cc(C(=O)Nc4ccc5c(c4)OCO5)no3)C2)cc1 (centres undefined)	nt	nt	-1	nt	nt	nt	nt	nt
CSc1ccc(CC(=O)N2CCC(n3nccc3NC(=O)C3CC3)CC2)cc1	1	i	7.7*	6	-12	2	96*	32*
COc1ccc(-n2nc(C(=O)NCC(=O)O)c3ccccc3c2=O)cc1	nt	i	0	1	5	-6	nt	nt
O=C(N/N=C/c1ccccn1)c1cc([N+](=O)[O-])cc([N+](=O)[O-])c1	12	i	14*	-1	0	3	-82	-17
O=C(c1ccc2nc(Cc3ccccc3F)oc2c1)N1CC[C@H](O)C1	0	i	4	0	4	-6	nt	nt
COc1ccc(-c2nnc3n2N=C(c2ccccc2)CS3)cc1OC	8	nt	nt	nt	6	nt	nt	nt
CCOC(=O)C(=O)C1=C(N2CCOCC2)/C(=C\c2ccc(F)cc2)CC1	-31	i	7.6*	-16	-9	-11	18	9.0*
CCOc1ccc(NC(=O)c2cc(S(=O)(=O)N3CCCCC3)c[nH]2)cc1	6	i	12*	0	-17	4	4	3
CCCCOP(=O)(c1ccc(N(C)C)cc1)C(O)c1c(Cl)cccc1Cl (centres undefined)	-4	i	16*	-1	5	-3	17	11*
COc1cc2ccccc2cc1C(=O)Nc1ccccc1Cl	-4	i	8.2*	19	6	nt	121*	39*
c1ccc(COc2ccc(OCCCCN3CCCC3)cc2)cc1	-30	i	7.6*	2	0	-8	83*	33*
O=C(Nc1ccc([N+](=O)[O-])cc1)N1CCc2ccccc2C1	0	i	4	-1	-14	-13	nt	nt
CCOC(=O)c1ccc(NC(=O)Cn2ncc(Cl)c(Cl)c2=O)cc1	24	i	-13	4	2	11	nt	nt
O=C(c1ccc(Br)o1)N1CCN(C23CC4CC(CC(C4)C2)C3)CC1	-6	i	2	-1	-12	6	nt	nt
CCS(=O)(=O)N1CCN(c2ccc([N+](=O)[O-])c(NC(C)c3ccccc3)c2)CC1 (centres undefined)	nt	i	1	0	-14	5	nt	nt
SMILES	Hep lipid drop	Rce1 inh	FXN GAA850 act	proCasp7 act	p-CIP stab down	procasp3 activ	GAA30 counter	GAA850 confirm
O=C(CCC(=O)N1CCSc2ccccc21)NCCc1ccccc1	-1	i	0	4	-1	1	nt	nt
CCOC(=O)/C=C/COc1ccccc1[N+](=O)[O-]	15	i	8.3*	7	-5	6	89*	27*
Cc1ccc(-c2nnn(CC(=O)N(CC3CCCO3)C(C(=O)NC3CCCCC3)c3ccc(F)cc3)n2)o1 (centres undefined)	-15	i	8.3*	0	1	2	22*	8.4*
COc1ccc(CN(C)C(=O)CCN=C2NS(=O)(=O)c3ccccc32)c(OC)c1	nt	nt	0	-5	nt	8	nt	nt
COc1ccc(-c2c(C#N)c(N)nc3c2CCC3)cc1	-10	i	2	-13	-5	-11	nt	nt
C/C=C(/C)C(=O)O[C@@H]1[C@H](OC(C)=O)c2c(ccc3ccc(=O)oc23)OC1(C)C	-60	i	1	-5	-18	1	nt	nt
COc1ccc(-c2cc(C(=O)NC(C)C)no2)cc1	nt	i	8.1*	2	-4	0	106*	32*
CS(=O)(=O)c1ccc(Sc2nc3ccccc3s2)c([N+](=O)[O-])c1	8	i	-17	5	-1	3	nt	nt
CNc1nc(N)c([N+](=O)[O-])c(NCc2ccccc2)n1	1	i	17*	7	2	-8	87*	32*
CCCCNC(=O)N(O)C1N(/N=C/c2ccccc2F)C(=S)SC1(C)C (centres undefined)	18	i	8.4*	3	-10	3	26*	7
COCCn1c(SCC(=O)Nc2ccccc2OC)nc2c([nH]c3ccccc32)c1=O	-2	i	8.0*	-1	-2	14	14	7.9*
O=C(NCCNC(=O)c1ccc(-c2cc(Cl)ccc2Cl)o1)c1cnccn1	nt	nt	1	nt	nt	nt	nt	nt
O=C(CSc1nnc(CNC(=O)c2cccs2)o1)Nc1ccccc1C(F)(F)F	18	i	-2	10	4	8	nt	nt
CC(C)c1ccc(NC(=O)C(c2ccccc2)N2CCOCC2)cc1 (centres undefined)	nt	i	0	3	-23	-1	nt	nt
Nc1ccccc1Nc1cc(-c2ccccc2)[nH]n1	-1	i	9.3*	nt	-5	nt	92*	54*
N#Cc1c(N)nc2c(c1-c1ccccc1)CCC2	14	nt	8.2*	10	-18	9	62*	35*
COc1ccc([C@@H]2[C@@H]3C(=O)N(C(C)(C)C)C(=O)[C@@H]3[C@]3(Cc4ccccc4)C(=O)N(c4cccc(Cl)c4)C(=O)N23)cc1	nt	i	2	-5	nt	7	nt	nt
COc1cc(-c2c(C#N)c(N)nc(SCc3ccncc3)c2C#N)cc(OC)c1OC	nt	i	-8	3	0	2	nt	nt
COc1cc(SC)ccc1C(=O)Nc1ccc(Br)cn1	-6	i	-9	2	-15	-6	nt	nt

Compound activity from PubChem.
